We go through three compounds from publication PMC2225614 (The Journal of General Physiology, 2001).

Each structure is given as a SMILES string.

The subject of one assay is rod CNG channels. The settings on record: ref Molokanova et al. 1999a; cited from earlier work.
The target in assay [1] is T1, α-subunit of the bovine retinal rod CNG channel (RETα) (Bos taurus, UniProt Q00194).
T1 sequence (Q00194 1-690): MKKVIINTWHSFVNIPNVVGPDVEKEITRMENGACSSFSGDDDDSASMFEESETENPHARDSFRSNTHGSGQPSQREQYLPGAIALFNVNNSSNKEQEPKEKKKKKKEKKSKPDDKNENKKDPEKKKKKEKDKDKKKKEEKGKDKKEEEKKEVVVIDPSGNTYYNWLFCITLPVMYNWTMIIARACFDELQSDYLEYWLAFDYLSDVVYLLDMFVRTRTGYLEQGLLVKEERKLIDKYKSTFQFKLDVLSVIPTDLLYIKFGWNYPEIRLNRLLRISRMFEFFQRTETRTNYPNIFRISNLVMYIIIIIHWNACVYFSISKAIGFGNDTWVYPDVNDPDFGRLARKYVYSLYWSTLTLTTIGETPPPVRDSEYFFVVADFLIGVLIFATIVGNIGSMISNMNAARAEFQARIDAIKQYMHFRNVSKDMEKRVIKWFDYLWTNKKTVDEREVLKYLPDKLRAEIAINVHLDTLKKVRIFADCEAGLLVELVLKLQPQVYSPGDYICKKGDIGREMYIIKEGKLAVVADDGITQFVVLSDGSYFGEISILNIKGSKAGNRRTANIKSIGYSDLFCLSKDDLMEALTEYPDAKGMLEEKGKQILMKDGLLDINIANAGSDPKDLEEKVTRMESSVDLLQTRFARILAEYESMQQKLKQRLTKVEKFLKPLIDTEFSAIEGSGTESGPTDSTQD
The class given is biochemical. Particulars: 10 μM Ni^2+; subsaturating cGMP (25 μM); steady state. Put shortly:
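RETα was expressed in oocytes from 50 nl of 50 ng/μl RNA. Inside-out patches were held at −75 mV in symmetrical NaCl/EGTA/EDTA/HEPES, pH 7.5, with solution exchange within 50 ms. Current was normalized to Imax: residual current after 1 min preexposure then 2 mM cGMP, or steady-state current with compound added during 2 mM cGMP. Ki and Hill coefficient came from a modified Hill fit; τa from single-exponential fits; mean ± SEM.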

`Nc1ncnc2c1ncn2[C@@H]1O[C@H](COP(=O)(O)OP(=O)(O)NP(=O)(O)O)[C@@H](O)[C@H]1O` [AMP-PNP]: the “effect on genistein's action on CNG channels” value in the assay with rod CNG channels is “competitive inhibitor of genistein's action on CNG channels”.
As to `[Ni+2]` [Ni^2+], in assay [1], the “effect of Ni^2+ on genistein inhibition” value was “only reduces genistein inhibition”.
With `O=CN/C=C/c1cc(O)ccc1O` [erbstatin], the “effect on genistein's action on CNG channels” value in the assay with rod CNG channels is recorded as “noncompetitively prevents genistein's effect on the channels”.
